VLA-4 inh: inhibition in human VLA-4 binding assay, primary screen, VLA-4 allosteric modulator project, MLPCN library, flow cytometry, VLA-4 expressing cells; ligand binding flow cytometry; 0.2% of 330,000 active; Integrin alpha-4 (Homo sapiens), P13612; inhibition, % (about 7 µM as worked out from the volumes in the protocol); in the data active means inhibition above about 50%
Target sequence (P13612 whole entry, looked up): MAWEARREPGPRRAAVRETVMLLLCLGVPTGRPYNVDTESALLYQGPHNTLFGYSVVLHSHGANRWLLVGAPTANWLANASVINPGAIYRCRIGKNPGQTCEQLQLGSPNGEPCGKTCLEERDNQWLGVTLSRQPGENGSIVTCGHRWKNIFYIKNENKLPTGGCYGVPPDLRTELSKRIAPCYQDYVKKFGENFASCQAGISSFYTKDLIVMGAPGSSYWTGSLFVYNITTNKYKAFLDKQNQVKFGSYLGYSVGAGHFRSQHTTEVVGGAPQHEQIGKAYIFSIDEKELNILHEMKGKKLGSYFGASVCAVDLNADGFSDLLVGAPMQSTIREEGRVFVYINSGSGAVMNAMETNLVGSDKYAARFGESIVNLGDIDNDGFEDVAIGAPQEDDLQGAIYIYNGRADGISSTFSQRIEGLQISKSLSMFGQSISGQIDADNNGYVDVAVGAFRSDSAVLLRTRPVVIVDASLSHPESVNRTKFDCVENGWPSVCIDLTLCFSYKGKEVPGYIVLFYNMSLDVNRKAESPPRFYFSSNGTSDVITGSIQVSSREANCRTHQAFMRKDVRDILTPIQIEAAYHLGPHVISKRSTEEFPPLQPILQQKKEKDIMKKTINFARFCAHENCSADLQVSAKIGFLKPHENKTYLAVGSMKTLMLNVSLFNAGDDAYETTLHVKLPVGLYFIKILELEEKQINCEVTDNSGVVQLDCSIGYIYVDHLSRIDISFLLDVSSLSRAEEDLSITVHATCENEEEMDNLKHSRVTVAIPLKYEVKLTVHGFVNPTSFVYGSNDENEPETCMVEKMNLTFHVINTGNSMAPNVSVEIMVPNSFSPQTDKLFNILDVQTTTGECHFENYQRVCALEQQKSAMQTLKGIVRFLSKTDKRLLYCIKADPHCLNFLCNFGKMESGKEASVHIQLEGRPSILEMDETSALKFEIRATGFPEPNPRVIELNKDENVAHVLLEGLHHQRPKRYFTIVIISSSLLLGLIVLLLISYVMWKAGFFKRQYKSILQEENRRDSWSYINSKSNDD
ABCB6 inh MLPCN: ABCB6 transporter inhibitors, primary screen, K562-ABCB6 cells, flow cytometry, MLPCN library; K562-ABCB6 porphyrin accumulation, 1 h; hits give low values; fluorescence ratio to DMSO, % at 10 µM; 0.19% of 360,000 active;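 active means fluorescence ratio to DMSO below 75%, the collection mean minus 3 SD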;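 further: signal is porphyrin accumulated inside mitochondria; 100% equals median channel fluorescence of DMSO control wells; lower ratio means ABCB6 inhibition with less porphyrin fluorescence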
DAGLB inhibitor: DAGLB lipase inhibitors, primary screen, biochemical, fluorescence, HTS | AID 504411, 2011 | HEK293T DAGLB membrane lysate, EnzChek fluorogenic substrate | 0.059% of 340,000 active | inhibition, % at 5.17 µM; in the data active means inhibition above about 34%;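 further: 0% = enzyme with vehicle and 100% = wells lacking enzyme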
FGF22 binding: binders of human FGF22 protein, primary screen, FGF22 synaptogenesis inhibitor project, biophysical, thermal shift, single point. Fibroblast growth factor 22 (Homo sapiens), Q9HCT0. recombinant FGF22 thermal shift, SYPRO orange fluorescence; percent of sucrose octasulfate shift, DMSO zero. activity (Tm shift, normalised), % at 9.99 µM. 1.5% of 340,000 active. AID 651658, 2012;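 active means mean Tm shift, scaled 0 neutral to 100 positive control, at about 1.3% or above, every replicate too, limit read from the data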
MT1-MMP act inh: blockers of MT1-MMP proenzyme processing, primary screen, HT1080 RFP-PRO-GFP cells, GFP/RFP fluorescence | GFP/RFP ratio change, % at 20 µM | GFP/RFP ratio fluorescence, overnight; percent of plate control window, DMSO zero | Matrix metalloproteinase-14 (Homo sapiens), P50281 | 0.061% of 360,000 active | AID 651647, 2012;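 active means GFP/RFP ratio change of at least 30% with cell ATP level not reduced by more than half and red fluorescence within 50% of control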
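Assay system: HT1080 RFP-PRO-GFP cells. Benchmarks: DMSO vehicle wells and RFP-L50D-GFP reporter cell wells. Times: overnight cell settling, then overnight compound exposure, 37 °C, 5% CO2. Compound: 20 µM single dose, 1% DMSO. Read-out basis: GFP/RFP fluorescence ratio.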
Granule exo inh: LAMP-1 surface exposure blockers, TALL-104 cells – cell-based, flow cytometry, MLPCN library, primary screen; inhibition, % at 10 µM; TALL-104 LAMP-1 surface exposure; cells stimulated with thapsigargin and PMA; 0.66% of 360,000 active; AID 651702, 2012;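 active means inhibition above about 55%, limit read from the data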
Numbers without * were called inactive. Rows were chosen to be rich in hits. Some 2% of all compounds tested hit in one or more screens of this group.

For CC[n+]1c(/C=C(\C)Nc2ccccc2)sc2ccccc21 the results were VLA-4 inh -4, ABCB6 inh MLPCN 101, DAGLB inhibitor 1, MT1-MMP act inh -2 and Granule exo inh 0.
Screening COc1cc(C(=O)Nc2ccncc2)cc(OC)c1OC returned VLA-4 inh 15, ABCB6 inh MLPCN 93, DAGLB inhibitor 2, FGF22 binding 0, MT1-MMP act inh 21 and Granule exo inh -2.
For Cn1c2ccccc2c2ccc3c(c21)C(=O)C=CC3=O the results were ABCB6 inh MLPCN 125, DAGLB inhibitor 10, FGF22 binding 0, MT1-MMP act inh 2 and Granule exo inh 106*.
Screening CCc1c(C)nc2nc(SCc3ccccc3Cl)[nH]n2c1=O returned VLA-4 inh 3, ABCB6 inh MLPCN 61*, DAGLB inhibitor 1, FGF22 binding 0, MT1-MMP act inh 2 and Granule exo inh -1.
Screening O=c1ccc(-c2nc3ccccc3n2Cc2ccccc2Cl)c[nH]1 returned VLA-4 inh 13, ABCB6 inh MLPCN 94, DAGLB inhibitor 1, FGF22 binding 43*, MT1-MMP act inh 3 and Granule exo inh -4.
`COc1ccc(C2=CC(=O)C[C@H](c3ccc(Cl)cc3)C2)cc1` gave VLA-4 inh 10, ABCB6 inh MLPCN 101, DAGLB inhibitor -21, FGF22 binding 0, MT1-MMP act inh 8 and Granule exo inh -4.
`Cc1ccc(/C=N/NC(=O)c2cc(-c3cccnc3)nc3ccccc23)cc1` gave VLA-4 inh 25, ABCB6 inh MLPCN 99, DAGLB inhibitor -2, FGF22 binding 43*, MT1-MMP act inh 13 and Granule exo inh 4.
COc1ccc([C@H]2CC(=O)C=C(c3ccc4c(c3)OCO4)C2)cc1OC was read as VLA-4 inh 3, ABCB6 inh MLPCN 93, DAGLB inhibitor 0, FGF22 binding 4.0*, MT1-MMP act inh -2 and Granule exo inh -1.
Cc1onc(-c2c(F)cccc2Cl)c1C(=O)OCC(=O)NC(=O)NCC(C)C was read as VLA-4 inh -5, ABCB6 inh MLPCN 95, DAGLB inhibitor 1, FGF22 binding 43*, MT1-MMP act inh 2 and Granule exo inh 0.
`CCOC(=O)c1c(-c2ccc(C)o2)csc1NC(=O)CSc1nnc(C)s1` gave VLA-4 inh -2, ABCB6 inh MLPCN 92, DAGLB inhibitor -2, MT1-MMP act inh -4 and Granule exo inh 96*.
COc1cccc(CC2(CO)CCCN(Cc3ccccc3Cl)C2)c1 (centres undefined) was read as VLA-4 inh 17, ABCB6 inh MLPCN 95, DAGLB inhibitor -4, FGF22 binding 0, MT1-MMP act inh -2 and Granule exo inh 10.
For CCOc1ccc(N2C(=O)/C(=C\c3ccc(OC)c(O)c3)S(=O)(=O)C2c2cccc([N+](=O)[O-])c2)cc1 (centres undefined) the results were VLA-4 inh 16, ABCB6 inh MLPCN 87, DAGLB inhibitor 4, FGF22 binding 0, MT1-MMP act inh 0 and Granule exo inh 1.
`O=C(O)c1cc(-c2ccc(/C=C3/SC(=S)N(Cc4ccccc4)C3=O)o2)ccc1Cl` gave ABCB6 inh MLPCN 206, DAGLB inhibitor -3, FGF22 binding 1, MT1-MMP act inh -103 and Granule exo inh 90*.
Screening O=[N+]([O-])c1ccccc1CN1CCN(Cc2ccccn2)CC1 returned VLA-4 inh -7, ABCB6 inh MLPCN 102, DAGLB inhibitor 0, FGF22 binding 43*, MT1-MMP act inh 1 and Granule exo inh 41.
Screening CN(C)C(/C=C/Nc1ccc(Br)cc1)=C(C#N)C#N returned VLA-4 inh 2, ABCB6 inh MLPCN 97, DAGLB inhibitor 0, FGF22 binding 43*, MT1-MMP act inh -3 and Granule exo inh -1.
`CC(C(=O)c1ccccc1)C(O)c1ccccn1` (centres undefined) gave ABCB6 inh MLPCN 97, DAGLB inhibitor 0, FGF22 binding 44*, MT1-MMP act inh 3 and Granule exo inh -1.
`COc1n[nH]c(C(=O)Nc2nc3ccccc3s2)c1[N+](=O)[O-]` gave VLA-4 inh -5, ABCB6 inh MLPCN 101, DAGLB inhibitor 2, FGF22 binding 44*, MT1-MMP act inh 1 and Granule exo inh -2.
Screening COc1cc(C(=O)NCc2ccncc2)cc(OC)c1OC returned VLA-4 inh 10, ABCB6 inh MLPCN 102, DAGLB inhibitor 0, FGF22 binding 43*, MT1-MMP act inh 2 and Granule exo inh 0.
For COc1cc(CNCCCN2CCOCC2)cc(Cl)c1OCC(=O)NC(C)(C)C the results were VLA-4 inh 3, ABCB6 inh MLPCN 100, DAGLB inhibitor 0, FGF22 binding 0, MT1-MMP act inh 5 and Granule exo inh 8.
`Cc1nc2c(C(=O)O)cnn2c(C)c1Cc1ccccc1F` gave VLA-4 inh -3, ABCB6 inh MLPCN 92, DAGLB inhibitor -1, MT1-MMP act inh 2 and Granule exo inh 0.
`COc1ccc(CNc2ncnc3cc(Cl)ccc23)cc1OC` gave ABCB6 inh MLPCN 95, DAGLB inhibitor -4, FGF22 binding 43*, MT1-MMP act inh -3 and Granule exo inh 0.
Screening CCOC(=O)COc1ccc2c(c1)C(=O)CC1(CCN(C(C)=O)CC1)O2 returned VLA-4 inh 7, ABCB6 inh MLPCN 102, DAGLB inhibitor 1, FGF22 binding 0, MT1-MMP act inh 2 and Granule exo inh 0.
`CCCNC(=O)N1C[C@@H](C)[C@@H](OC)CN(C)C(=O)c2cc(NS(C)(=O)=O)ccc2OC[C@@H]1C` gave FGF22 binding 0.
CO[C@@H]1CN(C)C(=O)c2cc(NC(=O)c3cccc(F)c3)ccc2OC[C@@H](C)NC[C@@H]1C was read as FGF22 binding 1.
Screening COC(=O)CCCNC(=O)c1ccc2oc(CCCc3ccccc3)nc2c1 returned VLA-4 inh 9, ABCB6 inh MLPCN 96, DAGLB inhibitor 0, FGF22 binding 0, MT1-MMP act inh 3 and Granule exo inh 14.
Screening CCCCn1nnnc1C(c1ccnc2ccccc12)N1CCN(C/C=C/c2ccccc2)CC1 (centres undefined) returned ABCB6 inh MLPCN 83, FGF22 binding -1, MT1-MMP act inh -1 and Granule exo inh -6.
For COc1ccc([N+](=O)[O-])cc1NCc1ccccc1C the results were VLA-4 inh 1, ABCB6 inh MLPCN 96, DAGLB inhibitor 2, MT1-MMP act inh 13 and Granule exo inh 1.
`COc1ccccc1CNC(=O)C[C@@H]1CC[C@@H]2[C@H](COC[C@@H](O)CN2C(=O)Nc2ccccc2)O1` gave FGF22 binding 0.
`COc1ccc(C(NC(=O)/C=C/c2ccco2)c2ccc(OC)cc2)cc1` gave VLA-4 inh -1, ABCB6 inh MLPCN 91, DAGLB inhibitor 1, FGF22 binding 0, MT1-MMP act inh -1 and Granule exo inh 0.
`CC(C)N1C(=O)[C@@]2(Cc3ccccc31)c1ccccc1C(=O)N(Cc1ccccc1)[C@H]2c1ccc(CO)cc1` gave FGF22 binding 0.

Source: PubChem
